From ChEMBL document CHEMBL1139454, “NMR structural characterization of peptide inhibitors bound to the Hepatitis C virus NS3 protease: design of a new P2 substituent” (J Med Chem, 2004)
Non-standard residues stand in square brackets, D forms with d. Residues, ends and D or L forms follow the SMILES beside them. Nva = CCC[C@H](N)C(=O)O

System: not listed separately
Experiment: Inhibitory activity against hepatitis C virus (NS3 protease
Design: species or system Hepacivirus hominis
Summary of the method: (§1)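 Genotype 1b NS3–NS4A heterodimer at 1.5 nM, incubated 45 min at 23 °C with serially diluted inhibitor and 5 μM internally quenched fluorogenic substrate anthranilyl-DDIVPAbu[C(O)-O]-AMY(3-NO₂)TW-OH. Buffer was 50 mM Tris-HCl pH 8.0, 0.25 M sodium citrate, 0.01% n-dodecyl-β-D-maltoside, 1 mM TCEP. Stopped with 1 M MES pH 5.8; product fluorescence read at ex 320/em 405 nm. IC50 from Hill-model nonlinear fit of % inhibition.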

IC50 [µM] | SMILES
150 | CCC[C@H](NC(=O)[C@@H]1CCCN1C(=O)[C@@H](NC(=O)[C@@H](NC(=O)[C@H](CC(=O)O)NC(=O)[C@H](CC(=O)O)NC(C)=O)[C@@H](C)CC)C(C)C)C(=O)O (Ac-DDIVP[Nva]-OH)

Molecular target: NS3 (Hepatitis C virus, UniProt A3EZJ3)
Sequence (A3EZJ3 whole entry): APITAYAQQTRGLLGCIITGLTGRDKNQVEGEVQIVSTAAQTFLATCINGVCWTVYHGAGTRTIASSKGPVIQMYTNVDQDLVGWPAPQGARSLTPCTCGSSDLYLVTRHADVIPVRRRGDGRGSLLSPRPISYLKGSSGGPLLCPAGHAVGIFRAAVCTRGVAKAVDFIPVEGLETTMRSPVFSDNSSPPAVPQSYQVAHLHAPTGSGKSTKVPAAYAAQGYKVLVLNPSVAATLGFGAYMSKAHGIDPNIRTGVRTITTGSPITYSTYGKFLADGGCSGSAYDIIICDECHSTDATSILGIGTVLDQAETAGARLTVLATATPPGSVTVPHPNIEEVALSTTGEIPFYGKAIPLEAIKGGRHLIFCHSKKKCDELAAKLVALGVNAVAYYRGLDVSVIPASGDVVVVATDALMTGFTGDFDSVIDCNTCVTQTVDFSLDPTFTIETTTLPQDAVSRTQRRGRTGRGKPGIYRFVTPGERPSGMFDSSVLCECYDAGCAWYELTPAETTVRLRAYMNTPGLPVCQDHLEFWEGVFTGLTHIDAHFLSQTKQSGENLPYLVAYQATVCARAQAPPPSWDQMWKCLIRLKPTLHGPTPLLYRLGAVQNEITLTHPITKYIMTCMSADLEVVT
Experiment: Inhibitory activity against hepatitis C virus NS3 protease
Design: species or system Hepacivirus hominis
Summary of the method: as §1

SMILES | IC50 [µM]
C=CC1C[C@]1(NC(=O)[C@@H]1C[C@@H](Oc2cc(-c3ccccc3)nc3ccccc23)CN1C(=O)[C@@H](NC(C)=O)C(C)C)C(=O)O (some centres not stated) | 3
C=C[C@@H]1C[C@]1(NC(=O)C1CC(Oc2ccnc3ccccc23)CN1C(=O)[C@@H](NC(=O)[C@@H](NC(C)=O)C1CCCCC1)C(C)C)C(=O)O (single isomer, unassigned) | 0.11
CC(=O)N[C@H](C(=O)N[C@H](C(=O)N1CC(Oc2cccc(-c3cccc([N+](=O)[O-])c3)c2)CC1C(=O)NC1(C(=O)O)CC1)C(C)C)C1CCCCC1 (single isomer, unassigned) | 4
CC(=O)N[C@H](C(=O)N[C@H](C(=O)N1CC(Oc2ccnc3ccccc23)CC1C(=O)NC1(C(=O)O)CC1)C(C)C)C1CCCCC1 (single isomer, unassigned) | 2.2
CC(=O)N[C@H](C(=O)N[C@H](C(=O)N1CC(Oc2ccnc3cc(C(F)(F)F)ccc23)CC1C(=O)NC1(C(=O)O)CC1)C(C)C)C1CCCCC1 (single isomer, unassigned) | 8
C=C[C@@H]1C[C@]1(NC(=O)C1CC(Oc2cc(-c3ccccc3)nc3ccccc23)CN1C(=O)[C@@H](NC(=O)[C@@H](NC(C)=O)C1CCCCC1)C(C)C)C(=O)O (single isomer, unassigned) | 0.013

Now from value to molecule:

IC50 [µM] | SMILES
52 | CC(=O)N[C@H](C(=O)N[C@H](C(=O)N1CC(Oc2cccc(Br)c2)CC1C(=O)NC1(C(=O)O)CC1)C(C)C)C1CCCCC1 (single isomer, unassigned)
6.2 | CC(=O)N[C@H](C(=O)N[C@H](C(=O)N1CC(Oc2cccc(-c3ccccc3)c2)CC1C(=O)NC1(C(=O)O)CC1)C(C)C)C1CCCCC1 (single isomer, unassigned)
0.12 | C=C[C@@H]1C[C@]1(NC(=O)C1CC(Oc2cccc(-c3ccccc3)c2)CN1C(=O)[C@@H](NC(=O)[C@@H](NC(C)=O)C1CCCCC1)C(C)C)C(=O)O (single isomer, unassigned)
4 | CC(=O)N[C@H](C(=O)N[C@H](C(=O)N1CC(OCc2cccc3ccccc23)CC1C(=O)NC1(C(=O)O)CC1)C(C)C)C1CCCCC1 (single isomer, unassigned)
0.37 | CC(=O)N[C@H](C(=O)N[C@H](C(=O)N1CC(Oc2cc(-c3ccccc3)nc3ccccc23)CC1C(=O)NC1(C(=O)O)CC1)C(C)C)C1CCCCC1 (single isomer, unassigned)
